In ChEMBL document CHEMBL1132698, “3-(Piperazinylpropyl)indoles: selective, orally bioavailable h5-HT1D receptor agonists as potential antimigraine agents” (J Med Chem, 1999):

Key:
[1] = biological target: 5-hydroxytryptamine receptor 1B (Homo sapiens, UniProt P28222); assay: Displacement of [3H]5-HT binding from cloned human 5-hydroxytryptamine 1B receptor stably expressed in CHO cells.; assay type: cell-based
[2] = biological target: T1, 5-hydroxytryptamine receptor 1D (Homo sapiens, UniProt P28221); assay: Displacement of [3H]5-HT binding to the cloned human 5-hydroxytryptamine 1D receptor stably expressed in CHO cells; assay type: cell-based
Procedure, shortened: (§1)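 Membranes from CHO cells stably expressing human 5-HT1D receptor were washed, pre-incubated 10 min at 37 °C, then assayed at 0.2 mg protein/mL in 50 mM Tris-HCl pH 7.7 with 4 mM CaCl2, 0.01 mM pargyline and 0.1% ascorbate. […] Filtration and counting followed; IC50 came from nonlinear regression; ≥3 experiments, geometric means.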

[3] = biological target: T1, 5-hydroxytryptamine receptor 1D; assay: Stimulation of [35S]GTP-gamma-S, binding in CHO cells expressing the human 5-hydroxytryptamine 1D receptor.; assay type: functional, cell-based
Procedure, shortened: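 Membranes from CHO cells stably expressing human 5-HT1D were used at 40 μg protein/mL in HEPES 20 mM, NaCl 100 mM, MgCl2 10 mM, pargyline, ascorbate, pH 7.4. They were preincubated with 100 μM GDP plus compound for 20 min at 30 °C, then 15 min on ice. 100 pM [35S]GTPγS was added for 30 min at 30 °C, followed by filtration and counting. EC50 and Emax (relative to 5-HT maximum) came from nonlinear regression.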

[4] = biological target: T1, 5-hydroxytryptamine receptor 1D; assay: Relative efficacy in stimulation of [35S]GTP-gamma-S, binding in CHO cells compared to 5-HT; assay type: functional, cell-based
[5] = biological target: T1, 5-hydroxytryptamine receptor 1D; assay: Stimulation of [35S]GTP-gamma-S, binding in CHO cells expressing the 5-hydroxytryptamine 1D receptor; assay type: functional, cell-based
[6] = biological target: T1, 5-hydroxytryptamine receptor 1D; assay: Displacement of [3H]5-HT binding from human 5-hydroxytryptamine 1D receptor expressed in CHO cells; assay type: cell-based
[7] = biological target: T1, 5-hydroxytryptamine receptor 1D; assay: Displacement of [3H]5-HT from human 5-hydroxytryptamine 1D receptor expressed in CHO cells; assay type: cell-based; procedure, shortened: as §1

T1 sequence (P28221 whole entry): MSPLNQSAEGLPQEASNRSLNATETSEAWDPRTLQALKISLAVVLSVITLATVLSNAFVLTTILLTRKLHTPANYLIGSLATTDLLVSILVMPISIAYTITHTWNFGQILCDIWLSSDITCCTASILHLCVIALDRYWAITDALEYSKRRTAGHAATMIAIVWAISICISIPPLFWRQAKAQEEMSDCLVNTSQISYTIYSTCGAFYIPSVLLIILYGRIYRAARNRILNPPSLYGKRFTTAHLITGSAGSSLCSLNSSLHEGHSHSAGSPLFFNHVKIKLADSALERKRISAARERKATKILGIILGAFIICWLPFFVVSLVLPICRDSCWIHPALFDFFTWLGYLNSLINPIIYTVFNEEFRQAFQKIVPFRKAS
Sequence of 5-hydroxytryptamine receptor 1B (P28222 whole entry): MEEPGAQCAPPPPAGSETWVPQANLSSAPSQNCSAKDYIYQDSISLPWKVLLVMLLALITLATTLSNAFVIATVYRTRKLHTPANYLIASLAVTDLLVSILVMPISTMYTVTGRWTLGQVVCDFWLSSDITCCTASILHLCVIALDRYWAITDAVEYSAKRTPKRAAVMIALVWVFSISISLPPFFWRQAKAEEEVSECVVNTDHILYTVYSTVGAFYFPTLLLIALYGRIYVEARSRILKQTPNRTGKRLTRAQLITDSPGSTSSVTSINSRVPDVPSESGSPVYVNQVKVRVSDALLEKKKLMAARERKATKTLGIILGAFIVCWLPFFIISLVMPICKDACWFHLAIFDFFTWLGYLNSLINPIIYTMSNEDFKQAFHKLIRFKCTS

SMILES	IC50 [1] [nM]	IC50 [2] [nM]	EC50 [3] [nM]	Relative efficacy [4] [%]	EC50 [5] [nM]	IC50 [6] [nM]	IC50 [7] [nM]
CC(=O)Nc1cccc(CN2CCN(CCCc3c[nH]c4ccc(-n5cnnc5)cc34)CC2)c1	2.4	0.2	0.2	70	–	–	–
NC(=O)C(c1ccccc1)N1CCN(CCCc2c[nH]c3ccc(-n4cnnc4)cc23)CC1 (stereo in doubt; 6q) [listing 1 of 2 here]	55	–	–	–	3.8	2.3	–
Fc1ccc(CCN2CCN(CCCc3c[nH]c4ccc(-n5cnnc5)cc34)CC2)cc1F	83	0.9	0.7	91	–	–	–
c1cnc(N2CCN(CCCc3c[nH]c4ccc(-n5cnnc5)cc34)CC2)nc1	0.5	0.6	0.6	59	–	–	–
CC(CN1CCN(CCCc2c[nH]c3ccc(-n4cnnc4)cc23)CC1)c1ccccc1 (stereo not drawn)	45	0.8	0.3	94	–	–	–
c1cc(CN2CCN(CCCc3c[nH]c4ccc(-n5cnnc5)cc34)CC2)ccn1	23	0.6	1	66	–	–	–
Fc1ccc(CN2CCN(CCCc3c[nH]c4ccc(-n5cnnc5)cc34)CC2)cc1	20	0.1	0.3	77	–	–	–
Fc1ccccc1CCN1CCN(CCCc2c[nH]c3ccc(-n4cnnc4)cc23)CC1	98	0.5	1.4	80	–	–	–
O=C1CN(CCCc2c[nH]c3ccc(-n4cnnc4)cc23)CCN1Cc1ccccc1	282	6.6	7.5	85	–	–	–
Clc1ccc(CN2CCN(CCCc3c[nH]c4ccc(-n5cnnc5)cc34)CC2)cc1	59	0.5	1.2	63	–	–	–
Fc1cccc(CCN2CCN(CCCc3c[nH]c4ccc(-n5cnnc5)cc34)CC2)c1	72	0.5	1	88	–	–	–
S=C1CN(CCCc2c[nH]c3ccc(-n4cnnc4)cc23)CCN1Cc1ccccc1	18	0.8	2.3	97	–	–	–
O=C1CN(Cc2ccccc2)CCN1CCCc1c[nH]c2ccc(-n3cnnc3)cc12	3900	173	–	–	–	–	–
c1cc2[nH]cc(CCN3CCCC3)c2cc1-n1cnnc1	–	–	–	120	–	–	–
CN(C)CCc1c[nH]c2ccc(-n3cnnc3)cc12	–	–	–	115	–	–	–
c1ccc(N2CCN(CCCc3c[nH]c4ccc(-n5cnnc5)cc34)CC2)cc1	13	1.4	–	–	–	–	–
CNCC(c1ccccc1)N1CCN(CCCc2c[nH]c3ccc(-n4cnnc4)cc23)CC1 (stereo not drawn)	17	0.9	1.7	103	–	–	–
CN1CCN(CCc2c[nH]c3ccc(-n4cnnc4)cc23)CC1	304	134	–	61	105	–	–
NC(=O)C(c1ccccc1)N1CCN(CCCc2c[nH]c3ccc(-n4cnnc4)cc23)CC1 (stereo in doubt; 6p) [listing 1 of 2 here]	13	0.2	0.2	–	–	–	–
NC(=O)C(c1ccccc1)N1CCN(CCCc2c[nH]c3ccc(-n4cnnc4)cc23)CC1 (stereo in doubt; 6p) [listing 2 of 2 here]	–	–	–	77	–	–	–
FC(F)(F)c1ccc(CN2CCN(CCCc3c[nH]c4ccc(-n5cnnc5)cc34)CC2)cc1	282	–	–	82	11	5.2	–
c1cncc(CCN2CCN(CCCc3c[nH]c4ccc(-n5cnnc5)cc34)CC2)c1	93	4.9	7.8	69	–	–	–
OCC(c1ccccc1)N1CCN(CCCc2c[nH]c3ccc(-n4cnnc4)cc23)CC1 (stereo not drawn)	9.5	0.7	0.3	74	–	–	–

SMILES	IC50 [1] [nM]	IC50 [2] [nM]	EC50 [3] [nM]	Relative efficacy [4] [%]	EC50 [5] [nM]	IC50 [6] [nM]	IC50 [7] [nM]
c1cc(CN2CCN(CCCc3c[nH]c4ccc(-n5cnnc5)cc34)CC2)co1	27	–	0.3	70	–	–	1.1
CN1CCN(CCCCc2c[nH]c3ccc(-n4cnnc4)cc23)CC1	5100	210	–	–	–	–	–
c1ccc(CCN2CCN(CCCc3c[nH]c4ccc(-n5cnnc5)cc34)CC2)cc1	–	–	1.7	73	–	–	–
Fc1ccc(CCN2CCN(CCCc3c[nH]c4ccc(-n5cnnc5)cc34)CC2)cc1	–	–	–	81	–	–	–
CC(=O)Nc1ccc(CCN2CCN(CCCc3c[nH]c4ccc(-n5cnnc5)cc34)CC2)cc1	260	–	1.8	85	–	–	–
CN(C)C(=O)C(c1ccccc1)N1CCN(CCCc2c[nH]c3ccc(-n4cnnc4)cc23)CC1 (stereo not drawn)	102	1	0.8	68	–	–	–
Cc1noc(-c2ccc(CCN3CCN(CCCc4c[nH]c5ccc(-n6cnnc6)cc45)CC3)cc2)n1	46	6.9	–	–	–	–	–
CC(=O)Nc1ccc(CN2CCN(CCCc3c[nH]c4ccc(-n5cnnc5)cc34)CC2)cc1	56	2.5	6.1	78	–	–	–
c1ccc(CNC[C@@H]2CCN(CCc3c[nH]c4ccc(-n5cnnc5)cc34)C2)cc1	37	–	–	102	–	0.6	–
CN1CCN(CCCc2c[nH]c3ccc(-n4cnnc4)cc23)CC1	309	33	–	95	54	–	–
c1ccc(CN2CCN(CCCc3c[nH]c4ccc(-n5cnnc5)cc34)CC2)cc1	11	0.1	0.2	57	–	–	–
c1coc(CN2CCN(CCCc3c[nH]c4ccc(-n5cnnc5)cc34)CC2)c1	18	0.4	0.5	66	–	–	–
NC(=O)C(c1ccccc1)N1CCN(CCCc2c[nH]c3ccc(-n4cnnc4)cc23)CC1 (stereo in doubt; 6q) [listing 2 of 2 here]	–	–	–	61	–	–	–
CC(c1ccccc1)N1CCN(CCCc2c[nH]c3ccc(-n4cnnc4)cc23)CC1 (stereo not drawn)	13	1	–	–	–	–	–
c1ccc(CCCN2CCN(CCCc3c[nH]c4ccc(-n5cnnc5)cc34)CC2)cc1	85	4.9	4	68	–	–	–
c1cncc(CN2CCN(CCCc3c[nH]c4ccc(-n5cnnc5)cc34)CC2)c1	22	0.3	0.3	69	–	–	–
c1ccc(CN2CCN(CCCc3c[nH]c4ccc(-n5cnnc5)cc34)CC2)nc1	18	0.4	0.3	67	–	–	–
c1c[nH]c(CN2CCN(CCCc3c[nH]c4ccc(-n5cnnc5)cc34)CC2)n1	36	1.6	2	68	–	–	–
N#Cc1ccc(CN2CCN(CCCc3c[nH]c4ccc(-n5cnnc5)cc34)CC2)cc1	130	0.7	1.1	71	–	–	–
O=C1CN(CCCc2c[nH]c3ccc(-n4cnnc4)cc23)CCN1CCc1ccccc1	78	5.2	–	–	–	–	–
c1cc2[nH]cc(CCCN3CCNCC3)c2cc1-n1cnnc1	145	31	–	–	–	–	–
c1cc2[nH]cc(CCCN3CCOCC3)c2cc1-n1cnnc1	7.4	8.8	–	–	–	–	–
